Screening results as filed in PubChem.
Only some compounds are listed: those with a hit (about 7.1% of all), similar ones and a draw of the others.
HCT116 bCat-KO: beta-catenin-lacking colon tumor cell growth suppression. HCT116 beta-catenin knockout viability, CellTiter-Glo, 60 h; hits give low values. viability, % at 10 µM. 140,000 tested, 1.5% active;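 active = viability at or under a set limit, the compound median less 4 SD, cut at about 6% in these data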;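 note: 0% = Hyamine 1622 control at 20 µM and 100% = untreated cell control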
HCT116 PTEN-null: PTEN-deleted cell growth suppression; HCT116 PTEN-null viability, CellTiter-Glo, 60 h; hits give low values; 140,000 tested, 1.2% active; viability, % at 10 µM;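 active = viability at or below a set limit, 4 SD under the median of all tested compounds, cut at about 3.7% in these data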;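 note: PTEN knockout HCT116 line with beta catenin targeted HCT116 as companion control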
Fibroblast inh: blocks proliferation of human lung fibroblasts; LL 47 human lung fibroblast viability, ATP luminescence; hits give low values; viability, % at 10 µM; 85,000 tested, 1.1% active; AID 719;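 active = viability at or below 50% in the single dose screen; inactive = viability above 50%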;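 note: compound exposure lasted 72 h before the ATP readout; 100% = median luminescence of untreated cell-only wells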
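material = human LL 47 lung fibroblast cells | dosing = compounds added from tenfold dosing solution, 0.1% DMSO final | timing = overnight cell rest, 72 h compound treatment at 37 °C | measured by = CellTiter-Glo luminescence measuring cellular ATP | evaluation = % viability versus median cells-only luminescence | control set = cell-only wells, no compound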
H69AR growth 86K: growth inhibitors of human H69AR lung tumor cells; H69AR lung tumor viability, ATP luminescence, 72 h; hits give low values; viability, % at 10 µM; 85,000 tested, 6% active;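 active = viability at or below 40%; inactive = viability above 40%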;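 note: multidrug resistant small cell line overexpressing MRP-1 efflux transporter; 100% = mean luminescence of untreated control wells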
HUVEC prolif 384: inhibitors of human endothelial cell proliferation; HUVEC proliferation, CellTiter-Glo luminescence, 72 h; hits give low values; viability, % at 10 µM (by protocol); 86,000 tested, 1.1% active; AID 648;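 active = viability at or below 30%; inactive = viability above 30%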;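 note: 100% = median luminescence of DMSO-only cell control wells on each plate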
Cav3 T inh: blocks human Cav3.2 T-type calcium channel; AID 449739; B-score at 10 µM; O95180; 100,000 tested, 4% active; Cav3.2-expressing cells, Fluo-4 calcium fluorescence FDSS; hits give low values;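 active = single-dose well whose peak fluorescence ratio is a statistical outlier from its plate by either plate-standardised score or position-corrected B-score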
* hit, by the source's call; nt = not tested or not shown.

SMILES | HCT116 bCat-KO | HCT116 PTEN-null | Fibroblast inh | H69AR growth 86K | HUVEC prolif 384 | Cav3 T inh
Cc1ccc(-n2c(C)cc(C(=S)N3CCOCC3)c2C)cc1C | 63.3 | 71.4 | nt | nt | nt | -3.42
CCc1ccc(-c2cc(C(=O)Nc3c(C)n(C)n(-c4ccccc4)c3=O)c3ccccc3n2)s1 | 57.3 | 49.2 | nt | nt | nt | -4.28*
O=C(Nc1c(C(=O)Nc2cccc3ccccc23)cnn1-c1ccccc1)c1ccco1 | 81.1 | 84.1 | 96.3 | 55.1 | 87.1 | 0.296
COc1ccc(NC(=S)NC(NC(=O)/C=C/c2ccccc2)C(Cl)(Cl)Cl)cc1 (stereo not drawn) | 75.5 | 65.6 | nt | nt | nt | -2.66
COc1cccc(/C(O)=C/c2nc3ccc(C(=O)NCCc4ccc(Cl)cc4)cc3[nH]c2=O)c1 | 1.5* | 1.2* | nt | nt | nt | nt
Cc1cccc(NC(=O)c2cc(NC(=O)C3CCCCC3C(=O)O)ccc2N2CCCCC2)c1 (stereo not drawn) | 93.6 | 98.0 | 103.5 | 59.0 | 76.0 | -4.03*
Cc1nnc(C)n1/N=C/c1cc(Br)ccc1O | 44.6 | 58.5 | nt | nt | nt | -0.657
CNC(=O)C1CC(=O)N(Cc2ccccc2)C(=Nc2ccc(OC)cc2)S1 (stereo not drawn) | 94.7 | 99.3 | 103.7 | 86.2 | 96.9 | -0.585
CCN(CC)c1ccc(N2C(=O)/C(=C/c3cccnc3)SC2=S)cc1 | 92.6 | 96.0 | nt | nt | nt | 0.0342
CCc1nc(SCC(=O)N2CCCc3ccccc32)c2c(=O)n(C)c(=O)n(C)c2n1 | nt | nt | 85.9 | 80.2 | 91.8 | nt
Cc1cc(C)n2nc(SCc3cc(=O)n4c(C)cccc4n3)nc2n1 | nt | nt | 94.9 | 88.1 | 100.0 | nt
Cc1nc2cc(-c3cccc(F)c3)nn2c(C)c1CCC(=O)NC(C)CCc1ccco1 (stereo not drawn) | 57.8 | 61.1 | 94.8 | 85.8 | 100.3 | -5.48*
O=C(Nc1ccccc1C(F)(F)F)N1CCN(C(c2ccccc2)c2ccccc2)CC1 | 89.3 | 85.1 | 85.6 | 31.5* | 69.1 | -0.734
O=C(C#Cc1ccccc1)c1ccc([N+](=O)[O-])cc1 | 6.5 | 4.0 | 19.7* | 1.1* | 47.4 | -0.6
COc1ccc(NS(=O)(=O)Cc2ccccc2Cl)cn1 | 91.4 | 89.7 | 100.0 | 91.3 | 85.1 | -0.714
Cc1ccc(Cl)cc1N1CCN(C(c2cccnc2)c2nnnn2C2CCCCC2)CC1 (stereo not drawn) | 75.1 | 68.0 | 92.9 | 47.7 | 81.1 | -4.99*
Cc1ccc(-n2nc(C)c(C3C(C#N)=C(N)OC4=C3C(=O)CC(C)(C)C4)c2Cl)cc1 (stereo not drawn) | nt | nt | 80.2 | 24.3* | 62.9 | nt
CCC[C@@H]1CCCO[C@@](C(=O)NCCN2CCOCC2)(C(F)(F)F)C1 | nt | nt | nt | nt | nt | 0.154
CC(NC(=S)Nc1c(Br)cccc1OC(F)F)C(C)(C)C (stereo not drawn) | 66.0 | 72.8 | nt | nt | nt | nt
O=C(O)COc1ccc2c3c(c(=O)oc2c1)CCC3 | 98.5 | 102.4 | 102.5 | 90.3 | 99.9 | 0.347
O=C(O)c1ccccc1-c1nc2ccccc2c(=O)[nH]1 | 93.9 | 103.1 | 97.5 | 100.2 | 113.5 | 0.0485
Cc1ccc(C(=O)NNC(=O)c2ccc(SCC3CCCO3)c([N+](=O)[O-])c2)cc1 (stereo not drawn) | 88.7 | 95.9 | 101.8 | 90.5 | 96.8 | 0.366
COc1cc(OC)cc(C(=O)Nc2ccc(-c3nc4ccccc4o3)cc2)c1 | 76.5 | 69.3 | 108.4 | 29.9* | 35.2 | -1.77
C=CCNC(=O)C1(c2ccccc2)CC1(Cl)Cl (stereo not drawn) | 94.4 | 103.2 | nt | nt | nt | nt
C=C(C)C1Cc2nc(N)nc(C)c2C1 (stereo not drawn) | 92.0 | 95.6 | 97.8 | 88.6 | 93.1 | 1.13
SMILES | HCT116 bCat-KO | HCT116 PTEN-null | Fibroblast inh | H69AR growth 86K | HUVEC prolif 384 | Cav3 T inh
CCCCN(CC)C(=O)c1ccc(Cl)c(Cl)c1 | 72.8 | 67.0 | 89.7 | 87.1 | 98.9 | -2.75
O=C(Nc1ccccc1N1CCOCC1)c1ccccc1NS(=O)(=O)c1ccc(F)cc1 | 72.2 | 69.7 | 107.5 | 79.7 | 86.2 | nt
CC(C)(C)OC(=O)CC[C@@H](C(=O)N1CCN(C(=O)OC(C)(C)C)CC1)n1cc(C(CO)NC(=O)OC(C)(C)C)nn1 (stereo partly drawn) | nt | nt | nt | nt | nt | 0.918
CCOC(=O)C1(C(C)(C)CC)CC(CSc2nc3ccccc3[nH]2)OC1=O (stereo not drawn) | 65.8 | 85.4 | 106.2 | 79.9 | 87.8 | -6.83*
CCN1CC=C2C(C#N)=C(N)C(C#N)(C#N)C(c3cc(Cl)ccc3Cl)C2C1 (stereo not drawn) | 89.0 | 73.4 | 84.3 | 56.8 | 63.2 | nt
Cc1ccc(C)c(/C=C/C(=O)c2ccccc(=O)c2O)c1 | 11.8 | 8.2 | nt | nt | nt | nt
CCCc1nc2ccccc2c(C(=O)OCC(=O)Nc2cccc(S(=O)(=O)N3CCOCC3)c2)c1CC | 61.8 | nt | 100.7 | 34.8* | 55.0 | -0.499
O=C1C(=O)N(CCCN2CCOCC2)C(c2ccccn2)/C1=C(\O)c1ccc2c(c1)OCCO2 (stereo not drawn) | nt | nt | 96.0 | 92.3 | 97.2 | nt
COc1cccc2sc(Nc3nnc(-c4ccc(F)cc4)o3)nc12 | 13.0 | 14.8 | 62.1 | 35.3* | 2.9* | -4.2
Cc1onc(-c2ccccc2)c1C(=O)N/N=C/c1ccc([N+](=O)[O-])s1 | 2.9* | 2.6* | nt | nt | nt | nt
Cc1ccc(NC(=O)Cc2ncc(C(F)(F)F)cc2Cl)cc1Cl | 97.8 | 86.8 | nt | nt | nt | -4.79*
O=C(Nc1ccc(C(=O)OC[C@@H]2CCCN3CCCC[C@H]23)cc1)c1cccc(Br)c1 | 91.7 | 96.6 | nt | nt | nt | nt
O=C(Cn1nc(Cl)nc1Cl)c1cc2ccccc2oc1=O | 93.0 | 86.8 | 98.9 | 31.8* | 90.5 | 1.97
CC(NC(=O)CCN1C(=O)c2ccccc2C1=O)c1ccc2c(c1)CCCC2 (stereo not drawn) | 93.4 | 101.2 | nt | nt | nt | nt
Cc1noc(C)c1COC(=O)c1ccc2c(c1)S(=O)(=O)c1ccccc1C2=O | 99.3 | 96.1 | 106.6 | 83.6 | 95.4 | -1.04
CC1(C)CC(=O)C2=C(C1)N(c1ccc(F)cc1)C(=O)C2(NC(=O)c1ccccc1)C(F)(F)F (stereo not drawn) | 96.7 | 102.5 | nt | nt | nt | nt
Cc1cccc(OCC(=O)Nc2ccc3c(c2)OCO3)c1C | 93.7 | 91.7 | 91.0 | 91.5 | 97.8 | -3.41
CCOc1cc(C(=S)N2CCCCC2)ccc1OS(=O)(=O)c1ccc(Cl)cc1 | 60.2 | 56.1 | nt | nt | nt | -4.97*
Oc1c(C(Nc2cccc(C(F)(F)F)c2)c2cccnc2)ccc2cccnc12 (stereo not drawn) | 18.0 | 30.4 | nt | nt | nt | nt
Cc1ccc(Cn2ncc3c(N4CCN(c5ccc(C)cc5)CC4)ncnc32)cc1 | 61.9 | 69.5 | 92.3 | 92.8 | 103.8 | nt
Cn1cc(C(=O)NCCN2CCN(c3ccccc3F)CC2)c2c3ccccc3n(C)c2c1=O | nt | nt | 98.7 | 54.6 | 73.6 | nt
CC(C)c1ccccc1NC(=S)NN(Cc1ccccc1)c1ccccc1 | 43.6 | 47.6 | 87.3 | 73.5 | 95.3 | -6.94*
Cc1cc(C)cc(CC(Cc2nc3ccccc3[nH]2)c2nc3ccccc3[nH]2)c1 (stereo not drawn) | 48.8 | 34.1 | nt | nt | nt | -6.67*
COc1cccc(C(=O)Nc2ccc(-c3nc4ccccc4o3)c(O)c2)c1 | 55.4 | 30.1 | 78.9 | 9.5* | 74.2 | -0.157
COC(=O)c1ccc(NC(=O)C2CC(=O)N(c3ccc(C)cc3)C2)cc1 (stereo not drawn) | 98.9 | 104.4 | 99.9 | 84.0 | 100.1 | 0.903
CCOc1ccc(CN(C(=O)c2oc3cc(C)ccc3c2C)C2CCS(=O)(=O)C2)cc1 (stereo not drawn) | 16.2 | 16.5 | 85.7 | 11.3* | 49.9 | -1.58
COc1cc2cc(CN(CCc3ccccc3C)C(=S)NCCCN(C)C)c(=O)[nH]c2cc1OC | 2.2* | 1.8* | nt | nt | nt | nt
